Six compounds from ChEMBL document CHEMBL3994572, “Antiviral Triterpenes from the Twigs and Leaves of Lyonia ovalifolia” (J Nat Prod, 2016) can be followed below.

Each structure is given as a SMILES string.

The nature of series [1]: Selectivity index, ratio of TC50 for African green monkey Vero cells to IC50 for Herpes simplex virus-1 F VR 733 infected in African green monkey Vero cells. Format: toxicity. The following applies: read-out: Selectivity Index. The method, boiled down: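 Vero cells (2.5 × 10^4/well) seeded 24 h, medium removed, infected with HSV-1 at 100 TCID50 for 2 h, then graded compound concentrations added until control CPE reached 4+. IC50 = minimal concentration inhibiting 50% CPE (Reed and Muench); triplicate, at least three separate experiments. […] SI = TC50/IC50.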

Series [2] can be described thus: Selectivity index, ratio of TC50 for African green monkey Vero cells to IC50 for Coxsackievirus B3 infected in African green monkey Vero cells. The following applies: read-out: Selectivity Index. Format: toxicity. In a few lines:
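Vero monolayers infected with 100 TCID50 Coxsackie B3 virus, 2 h adsorption at 37 °C, PBS-washed, then held in MEM plus 2% FBS at 37 °C with graded compound concentrations. […] SI = TC50/IC50.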

A short description of series [3]: Selectivity index, ratio of TC50 for MDCK cells to IC50 for Influenza A virus (A/95-359) infected in MDCK cells. Format: toxicity, cell-based. As to conditions: dog, read-out: Selectivity Index. In a few lines: (§1)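 MDCK cells (2.5 × 10^4/well) seeded 24 h, PBS-washed, infected with influenza A/95-359 at 100 TCID50 for 2 h, then exposed to graded compound concentrations until control CPE reached 4+. IC50 = minimal concentration inhibiting 50% of CPE (Reed and Muench); triplicate, at least three separate experiments. […] SI = TC50/IC50.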

A short description of series [4]: Cytotoxicity against MDCK cells assessed as growth inhibition after 48 hrs. Format: cell-based, Canis lupus familiaris. As to conditions: dog, read-out: TC50. The method, boiled down:
(§2)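 Vero or MDCK cells (2.5 × 10^4/well) were seeded for 24 h, then exposed to graded compound concentrations. After 48 h at 37 °C and 5% CO2, cytotoxicity was scored by CPE. TC50 was calculated by Reed and Muench analysis.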

The test system of a further series is Influenza A virus. The experiment in a line: Antiviral activity against Influenza A virus A/95-359 infected in MDCK cells assessed as inhibition of virus-induced cytopathic effect. Format: functional, cell-based. As to conditions: A/95-359, MDCK. The method, boiled down: as §1
A further series deals with Human alphaherpesvirus 1. The series can be described thus: Antiviral activity against Herpes simplex virus-1 F VR 733 infected in African green monkey Vero cells assessed as inhibition of virus-induced cytopathic effect. Format: functional. The following applies: Human alphaherpesvirus 1, Strain F ATCC VR 733, Vero. In a few lines: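 Vero cells (2.5 × 10^4/well) were seeded for 24 h, then the medium was removed. Cells were infected with HSV-1 at 100 TCID50 for 2 h, then given graded compound concentrations. Incubation continued until control CPE reached 4+. Runs were in triplicate, repeated at least three times. IC50 is the minimal concentration inhibiting 50% of CPE, by Reed and Muench.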

The next series has as its system Coxsackievirus B3. The experiment in a line: Antiviral activity against Coxsackievirus B3 infected in African green monkey Vero cells assessed as inhibition of virus-induced cytopathic effect. Format: functional. As to conditions: Enterovirus B. The method, boiled down: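 Vero monolayers were infected with Cox B3 at 100 TCID50 and allowed 2 h adsorption at 37 °C. They were then washed with PBS and kept at 37 °C in MEM with 2% FBS, with or without graded concentrations of test compounds. Read-out was CPE.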

Series [5] is described as follows: Cytotoxicity against African green monkey Vero cells assessed as growth inhibition after 48 hrs. Format: cell-based. The following applies: chlorocebus sabaeus, read-out: TC50. The method, boiled down: as §2

As for `C[C@H](CC[C@H](O)C(C)(C)O)[C@H]1CC[C@@]2(C(=O)O)[C@@H]3CCC4=C(CC[C@@H](O)C4(C)C)C[C@H]3CC[C@]12C`, the selectivity ratio in series [1] is 5.2; in series [2], 10; in series [3] it was 4. The CC50 at 48 h is 19.3 µM in series [4] and 48.1 to 57.7 µM in series [5]. For the same compound, the values for the IC50 in the series on Influenza A virus, in the series on Human alphaherpesvirus 1 and in the series on Coxsackievirus B3 were 4.8 µM, 11.1 µM and 4.8 µM, respectively.

`C[C@H](CC[C@H](O)C(C)(C)O)[C@H]1CC[C@@]2(C(=O)O)C3=C(CC[C@]12C)[C@@]1(C)CC[C@@H](O)C(C)(C)[C@@H]1CC3`: the selectivity ratio in series [1] is 7.6; in series [2] it was 4; in series [3] it was 4.3. The CC50 at 48 h was 16 µM in series [4] and 16 to 19.3 µM in series [5]. For the same compound, the figures for the half-maximal inhibitory concentration (IC50) in the series on Influenza A virus, in the series with Human alphaherpesvirus 1 and with Coxsackievirus B3 were 3.7 µM, 2.1 µM and 4.8 µM, respectively.

`NC(=O)c1ncn([C@@H]2O[C@H](CO)[C@@H](O)[C@H]2O)n1` [RIBAVIRIN]: the selectivity ratio was 6.8 in series [2] and 895 in series [3]. The CC50 at 48 h in series [4] stood at 1160 µM. Besides, the half-maximal inhibitory concentration (IC50) worked out at 1.3 µM with Influenza A virus and 292 µM with Coxsackievirus B3.

As for `CC(=O)OC[C@H]1O[C@@H](O[C@@H]2CC[C@]3(C)C4=C(CC[C@H]3C2(C)C)[C@]2(C(=O)O)CC[C@H]([C@H](C)CC[C@H](O)C(C)(C)O)[C@@]2(C)CC4)[C@H](O)[C@@H](O)[C@@H]1O`, the selectivity ratio was 3 in series [1], 1.7 in series [2] and 1.7 in series [3]. For the same compound, the CC50 at 48 h in series [4] and in series [5] was 19.3 µM in each case. The results for the IC50 with Influenza A virus, with Human alphaherpesvirus 1 and with Coxsackievirus B3 were 11.1 µM, 6.4 µM and 11.1 µM, respectively.

Consider `C[C@H](CCC(=O)C(C)(C)O)[C@H]1CC[C@@]2(C(=O)O)[C@@H]3CCC4=C(CC[C@@H](O[C@@H]5O[C@H](CO)[C@@H](O)[C@H](O)[C@H]5O)C4(C)C)C[C@H]3CC[C@]12C`, for which the selectivity ratio in series [1] and in series [2] was 2.1 in each case. For the same compound, the CC50 at 48 h in series [4] came out at 33.3 µM; in series [5] it was 23.1 µM. The concentration for half-maximal inhibition (IC50) in the series on Influenza A virus is greater than 11.1 µM; with Human alphaherpesvirus 1 it was 11.1 µM; with Coxsackievirus B3, 11.1 µM.

As to `C[C@H](CCC(=O)C(C)(C)O)[C@H]1CC[C@@]2(C(=O)O)[C@@H]3CCC4=C(CC[C@@H](O)C4(C)C)C[C@H]3CC[C@]12C`, the selectivity ratio was 4.3 in series [1], 7.6 in series [2] and 3 in series [3]. For the same compound, the CC50 at 48 h in series [4] came to 6.4 µM; in series [5] it was 16 µM. Also, the IC50 in the series with Influenza A virus is 2.1 µM; in the series with Human alphaherpesvirus 1, 3.7 µM; in the series on Coxsackievirus B3, 2.1 µM.
